Measurements reported in publication PMC12398596 (Nature Communications, 2025).

Columns and labels:
BV2 cells [1] = experiment: Colocalization of P2CSKn-pretreated sFITC-Aβ42 with LysoTracker Red in BV2 cells; assay type: cell-based, mouse; conditions: chloroquine 10 μM, 1 h pretreatment
BV2 cells [2] = experiment: Degradation of FITC-Aβ42 forms in BV2 cells; assay type: cell-based, mouse; conditions: for degradation of intracellular FITC-Aβ42: 0.5 μM FITC-Aβ42 forms, 180 min then washed
Msr1 mRNA in BV2 cells = experiment: Msr1 mRNA in BV2 cells, rt-qPCR; assay type: cell-based, mouse; conditions: for expression of Msr1 mRNA, TLR agonists (in words): LPS 1.0 μg/mL, Pam2CSK4 1.0 μM, zymosan A 50 μg/mL, flagellin 200 nM
Marco mRNA in BV2 cells = experiment: Marco mRNA in BV2 cells, rt-qPCR; assay type: cell-based, mouse; conditions: for expression of Marco mRNA, TLR agonists (in words): LPS 1.0 μg/mL, Pam2CSK4 1.0 μM, flagellin 200 nM
sAβ42 [3] = experiment: Dynamic light scattering, sAβ42 with compounds; assay type: physicochemical; conditions: PBS; for shift of sAβ42 particle size to single range around 100 nm: sAβ42 + compound
fAβ42 [4] = target: T1, fAβ42 (Homo sapiens, UniProt P05067); experiment: PICUP-Western blot of fAβ42, antibody 4G8; assay type: biochemical; conditions: fAβ42 20 μM, 37 °C, P2CSKn result at 0.5 eq. (10 μM)
fFITC-Aβ42 = experiment: LSCM re-assembly of fFITC-Aβ42 plaques; assay type: biochemical; conditions: fFITC-Aβ42 5.0 μM, compound 25 μM, PBS
Mrc1 mRNA in BV2 cells = experiment: Mrc1 mRNA in BV2 cells, rt-qPCR; assay type: cell-based, mouse; conditions: for expression of Mrc1 mRNA, TLR agonists (in words): LPS 1.0 μg/mL, Pam3CSK4 1.0 μM, Pam2CSK4 1.0 μM, zymosan A 50 μg/mL
sAβ42 [5] = experiment: Tyndall effect of sAβ42 with compounds; assay type: physicochemical; conditions: PBS; for Tyndall effect of sAβ42 on addition of compound: imaged immediately after mixing; for Tyndall effect of compound itself (self-aggregation): compound alone
BV2 cells [6] = experiment: Phagocytosis of sFITC-Aβ42 in BV2 cells, flow cytometry; assay type: cell-based, mouse; conditions: sFITC-Aβ42 0.5 μM, 2 eq., 180 min, mean ± SD, n = 3
BV2 cells [7] = experiment: Phagocytosis of fFITC-Aβ42 in BV2 cells, flow cytometry; assay type: cell-based, mouse; conditions: fFITC-Aβ42 0.5 μM, 8 eq., 180 min, mean ± SD, n = 3
MARCO = MARCO protein in BV2 cells, Western blot; assay type: cell-based, mouse; conditions: P2CSKn or Pam2CSK4 1.0 μM, 12 h
MSR1 = MSR1 protein in BV2 cells, Western blot; assay type: cell-based, mouse; conditions: P2CSKn or Pam2CSK4 1.0 μM, 12 h
NLRP3 = NLRP3 protein in BV2 cells, Western blot; assay type: cell-based, mouse; conditions: 1.0 μM, 12 h
BV2 cells [8] = experiment: Treat & wash phagocytosis of fFITC-Aβ42 in BV2 cells; assay type: cell-based, mouse
BV2 cells [9] = experiment: Normal vs treat & wash phagocytosis of sFITC-Aβ42 in BV2 cells; assay type: cell-based, mouse; conditions: mean ± SD, n = 3
Aβ plaque [10] = experiment: Local cortex injection, Aβ plaque by Thioflavin S, APP/PS1 mice; assay type: in vivo, APP/PS1 transgenic mice; conditions: 13-month-old APP/PS1, cortex, 100 μM 300 nL, 5 d, mean ± SD
Summary of the method: (§1)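 13-month APP/PS1 mice (C57BL/6 background) under sodium pentobarbital (50 mg/kg) received a unilateral stereotaxic cortical injection (AP +1.0, ML ±1.0, DV −1.0) of compound or reference (100 μM, 300 nL saline, with Hoechst 33342) at 50 nL/min. Perfusion-fixed (PBS, 4% PFA) at 2 or 5 days and sections immunostained. Ratio = signal at injection zone (>80% max dye) over adjacent zone (>200 μm away, <10% dye); 50 μm around needle track excluded.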

Aβ plaque [11] = experiment: Local cortex injection, Aβ by antibody OC, APP/PS1 mice; assay type: in vivo, APP/PS1 transgenic mice; conditions: 13-month-old APP/PS1, cortex, 100 μM 300 nL, 5 d, mean ± SD
Summary of the method: as §1

Iba1 = experiment: Local cortex injection, Iba1, APP/PS1 mice; assay type: in vivo, APP/PS1 transgenic mice; conditions: 13-month-old APP/PS1, cortex, 100 μM 300 nL, 5 d, mean ± SD
Summary of the method: as §1

Aβ plaque [12] = experiment: Local hippocampus injection, Aβ plaque by Thioflavin S, APP/PS1 mice; assay type: in vivo, APP/PS1 transgenic mice; conditions: 9-month-old APP/PS1, hippocampus, 100 μM 300 nL, 5 d, mean ± SD
Summary of the method: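 APP/PS1 mice (9 or 16 months) under pentobarbital (50 mg/kg) received stereotaxic injections of test compound (100 μM, 300 nL saline, with Alexa Fluor 594) into right dorsal hippocampus (AP −2.2, ML +1.5, DV −1.9 mm) and reference into left. Meloxicam 5.0 mg/kg s.c. given pre-surgery and every 12 h for 3 days. Perfusion-fixed at 5 or 10 days, DAPI-counterstained. INJ/ADJ ratios compared between hemispheres.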

BV2 cells [13] = experiment: Phagocytosis of fluorescent microsphere in BV2 cells, flow cytometry; assay type: cell-based, mouse; conditions: fAβ42 0.5 μM
fAβ42 [14] = target: T1, fAβ42; experiment: Dynamic light scattering, fAβ42 with P2CSKn, time-dependent; assay type: physicochemical
BV2 cells [15] = experiment: RNA-seq of BV2 cells; assay type: cell-based, mouse
caspase-3 = experiment: Cleaved caspase-3 in BV2 cells, Western blot; assay type: cell-based, mouse; conditions: sAβ42, fAβ42 0.5 μM; hPAβ42 1.0 μM P2CSKn + 0.5 μM sAβ42; 12 h
TLR2, BV2 cells = experiment: Phagocytosis of FITC-Aβ42 forms in TLR2-WT; assay type: cell-based, mouse; conditions: 0.5 μM, 30 min; for uptake in TLR2-knockdown BV2 cells: TLR2-siRNA; for uptake in BV2-NC cells: null-siRNA control
fAβ42 [16] = target: T1, fAβ42; experiment: ThT fluorescence kinetics of preformed fAβ42; assay type: biochemical; conditions: sAβ42 10 μM, 37 °C
primary microglia = experiment: Phagocytosis of sFITC-Aβ42 in primary microglia, flow cytometry; assay type: cell-based, mouse
TLR2 = experiment: Cellular colocalization of FITC-Aβ42/RhoB-P2CSKn/TLR2, LSCM; assay type: cell-based, mouse; conditions: RhoB-P2CSKn 1.0 μM, sFITC-Aβ42 0.5 μM, 1 h
[17] = 1.0 μM, 12 h, in the absence or presence of Aβ42 species
[18] = equimolar P2CSKn + fAβ42 (20 μM), whole sample, initial
[19] = fAβ42 only 20 μM, whole sample, 18.5 h
[20] = fAβ42 only 20 μM, whole sample, initial
[21] = fAβ42 only, supernatant, 18.5 h

## CCN(CC)CCCC(C)Nc1ccnc2cc(Cl)ccc12 (stereo not shown) [chloroquine]
BV2 cells [1]
  lysosome amount and level of phagocytosis of hybrid aggregates: significantly reduced
BV2 cells [2]; chloroquine pretreatment 10 μM, 1 h
  degradation of intracellular FITC-Aβ42, effect of inhibitor: almost completely abolished

## Flagellin
Msr1 mRNA in BV2 cells
  expression of Msr1 mRNA, TLR agonists (in words): failed to upregulate
Marco mRNA in BV2 cells
  expression of Marco mRNA, TLR agonists (in words): failed to upregulate

## KLVFFn
sAβ42 [3]
  shift of sAβ42 particle size to single range around 100 nm: did not occur
fAβ42 [4]
  oligomer alteration in fAβ42: not observed
fFITC-Aβ42
  co-location with / reshaping of FITC-Aβ42 plaque: did not occur

## Pam2CSK4
Mrc1 mRNA in BV2 cells
  expression of Mrc1 mRNA, TLR agonists (in words): significantly attenuated
Msr1 mRNA in BV2 cells; [17]
  mRNA of Msr1 (in words): upregulated
Msr1 mRNA in BV2 cells
  expression of Msr1 mRNA, TLR agonists (in words): substantially upregulated
Marco mRNA in BV2 cells; [17]
  mRNA of Marco (in words): upregulated
Marco mRNA in BV2 cells
  expression of Marco mRNA, TLR agonists (in words): upregulated
sAβ42 [5]
  Tyndall effect of sAβ42 on addition of compound: much less activity than P2CSKn
sAβ42 [3]
  shift of sAβ42 particle size to single range around 100 nm: did not occur
fAβ42 [4]
  oligomer alteration in fAβ42: not observed
fFITC-Aβ42
  co-location with / reshaping of FITC-Aβ42 plaque: did not occur
BV2 cells [6]
  MFI180: 18911 ± 310
BV2 cells [7]
  MFI180: 24286 ± 520
  count180 (cells internalized FITC-Aβ42): 89.2 ± 0.3%
MARCO
  protein level of MARCO (in words): significant increase
MSR1
  protein level of MSR1 (in words): significant increase
NLRP3
  protein level of NLRP3 (in words): increased
BV2 cells [8]; 1.0 μM 6 h, washed, fFITC-Aβ42 0.5 μM 12 h, mean ± SD, n = 3
  phagocytosis of fFITC-Aβ42, treat & wash: 43.8 ± 4.1%
BV2 cells [8]; versus untreated fFITC-Aβ42
  increase in phagocytosis of fFITC-Aβ42, treat & wash: about 26%
BV2 cells [9]; compound 1.0 μM 6 h, washed, sFITC-Aβ42 0.5 μM 12 h
  phagocytosis of sFITC-Aβ42, treat & wash group: 24.0 ± 2.3%
BV2 cells [9]; sFITC-Aβ42 0.5 μM pretreated with compound 1.0 μM 30 min, 12 h
  phagocytosis of sFITC-Aβ42, normal group: 49.3 ± 4.1%
Aβ plaque [10]
  INJ/ADJ TS: 0.85 ± 0.11
Aβ plaque [11]
  INJ/ADJ OC: 1.05 ± 0.28
Iba1
  INJ/ADJ Iba1: 5.79 ± 1.71

## Pam2KTK4-ahx-KLVFF-nal [P2KTKn]
sAβ42 [5]
  Tyndall effect of sAβ42 on addition of compound: didn’t facilitate that of sAβ42
  Tyndall effect of compound itself (self-aggregation): significant Tyndall effect

## Pam3CSK4
Mrc1 mRNA in BV2 cells
  expression of Mrc1 mRNA, TLR agonists (in words): significantly attenuated

## Pam3CSK4-ahx-KLVFF-nal [P3CSKn]
sAβ42 [5]
  Tyndall effect of sAβ42 on addition of compound: didn’t facilitate that of sAβ42
  Tyndall effect of compound itself (self-aggregation): significant Tyndall effect

## Pam-KCKSKVFLKFK-ahx-nal [RP]
Aβ plaque [12]
  INJ/ADJ TS: 1.12 ± 1.04

## Zymosan A
Mrc1 mRNA in BV2 cells
  expression of Mrc1 mRNA, TLR agonists (in words): significantly attenuated
Msr1 mRNA in BV2 cells
  expression of Msr1 mRNA, TLR agonists (in words): substantially upregulated

## fAβ42: pre-formed fibrillar Aβ42
Mrc1 mRNA in BV2 cells; fAβ42 0.5 μM, after 30 min
  expression of Mrc1 mRNA (in words): significantly suppressed
Msr1 mRNA in BV2 cells; fAβ42 0.5 μM, after 30 min
  expression of Msr1 mRNA (in words): significantly suppressed
Marco mRNA in BV2 cells; fAβ42 0.5 μM, after 60 min
  expression of Marco mRNA (in words): significantly suppressed
BV2 cells [13]
  uptake of fluorescent microsphere (in words): time-dependently decreased
fAβ42 [14]; equimolar P2CSKn + fAβ42 (20 μM), whole sample, 0.5 h
  hydrodynamic diameter, bimodal range: 40–900 nm
fAβ42 [14]; [18]
  hydrodynamic diameter, population 2: ~700 nm
  hydrodynamic diameter, population 3: ~9000 nm
fAβ42 [14]; [19]
  hydrodynamic diameter, population 1: around 16 nm
  hydrodynamic diameter, population 2: ~136 nm
  hydrodynamic diameter, population 3 (dominant): ~6000 nm
fAβ42 [14]; [20]
  hydrodynamic diameter, population 1: about 40 nm
  hydrodynamic diameter, population 2: ~700 nm
  hydrodynamic diameter, population 3: ~6000 nm
fAβ42 [14]; [21]
  hydrodynamic diameter, species 1: around 107 nm
  hydrodynamic diameter, species 2: ~717 nm
fAβ42 [14]; fAβ42 only, supernatant, until 4.5 h
  hydrodynamic diameter, monomodal range: 40–85 nm
BV2 cells [15]; fAβ42 0.5 μM, BV2, 12 h
  phagosome-related genes, RNA-seq: significantly donwregulated
  –log2(FC) of Msr1, Marco and Mrc1: > 1
BV2 cells [15]; fAβ42 treatment, RNA-seq
  Tlr2, Tlr4 or Tlr5 expression: not significantly affected
caspase-3
  apoptosis of BV2 cells, cleaved caspase-3: significant apoptosis

## fFITC-Aβ42: pre-formed fibrillar FITC-Aβ42
BV2 cells [2]
  degradation of intracellular FITC-Aβ42: efficiently degraded
TLR2, BV2 cells
  uptake in TLR2-knockdown BV2 cells: 12.8%
  uptake in BV2-NC cells: ~ 39.2%

## sAβ42: soluble Aβ42
sAβ42 [3]; sAβ42 alone
  hydrodynamic diameter, peak 1: around 3 nm
  hydrodynamic diameter, peak 2: ~12 nm
fAβ42 [16]
  lag time of β-sheet formation: 6.5 h
caspase-3
  apoptosis of BV2 cells, cleaved caspase-3: significant apoptosis

## sFITC-Aβ42: soluble FITC-labeled Aβ42
Primary microglia; sFITC-Aβ42 0.5 μM alone, within about 360 min
  cell population with engulfed sFITC-Aβ42: ~ 40%
Primary microglia; sFITC-Aβ42 0.5 μM ± P2CSKn 1.0 μM
  intracellular accumulation of FITC-Aβ42: extremely low
BV2 cells [2]
  degradation of intracellular FITC-Aβ42: efficiently degraded
TLR2, BV2 cells
  uptake in TLR2-knockdown BV2 cells: 12.6%
  uptake in BV2-NC cells: ~ 27.3%
TLR2
  co-localization of TLR2 with RhoB-P2CSKn and FITC-Aβ42: rarely observed
